Screening data as filed in PubChem BioAssay.
HSP90 refold inh = blocks HSP90-mediated luciferase refolding in reticulocyte lysate. Rabbit reticulocyte lysate, luciferase refolding luminescence, 3 h. inhibition, % at 5.6 µM. 290,000 tested, 0.91% active. AID 1789;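 active = inhibition above the screen-wide mean plus 3 SD, computed separately per campaign, cut at about 16% in these data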;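 also: inhibitors lower the luminescence because luciferase stays unfolded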
STAT3 inh = STAT3 signaling inhibition; inhibition, % at 5.5 µM; 190,000 tested, 0.89% active; AID 862; U3A cells, IL-6 STAT3-luciferase reporter, luminescence; host cell line lacks STAT1;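 active = inhibition above the mean inhibition across all screened compounds plus 3 SD, cut at about 44% in these data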
STAT3 act-1 = STAT3 signaling activation | U3A cells, IL-6 STAT3-luciferase reporter, luminescence; 100% = signal with IL-6 EC80 alone | AID 871 | 190,000 tested, 0.91% active | activation (% of control), % at 5.6 µM;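 active = activation above the screen-wide mean of compound activation plus 3 SD, cut at about 130% in these data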
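System – human U3A cells carrying STAT3-luciferase construct · Probe or stimulus – Interleukin-6, 33 ng/mL · Schedule – compound 1 h, then IL-6 6 h at 37 °C · Signal – luminescence from STAT3-driven luciferase reporter · Evaluation – percent of IL-6-only median luminescence · Benchmarks – IL-6-only high control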
STAT1 inh = inhibitors of IFN-gamma induced STAT1 signaling | inhibition, % at 5.5 µM | NIH 3T3 STAT1-luciferase reporter, luminescence | AID 920 | 200,000 tested, 0.35% active;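 active = inhibition above a set limit, the mean inhibition across all tested compounds plus 3 SD, cut at about 34% in these data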
STAT3 act-2 = STAT3 activation, confirmation assay. shares compounds with STAT3 act-1. U3A STAT3-luciferase reporter, IL-6 potentiation, luminescence; U3A cells lack STAT1; 100 means same as IL-6 alone. potentiation (% of control), % at 5.7 µM. 1,200 tested, 64% active. AID 1267;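 active = percent activation of the STAT3 luciferase reporter above a set limit taken from the earlier primary screen, cut at about 130% in these data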
NFkB act STAT3ct = NF-kappaB activation in STAT3 activator counter-screen; shares compounds with STAT3 act-1; human cells, NF-kappaB reporter activation; activation (% of control), % at 5.7 µM; 1,200 tested, 11% active; AID 1309; in the data active = activation above about 120%;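 also: reporter induced by TNF-alpha stimulation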
STAT1 act = activates STAT1, counter-screen to STAT3 activators; shares compounds with STAT3 act-1; NIH 3T3 STAT1-luciferase reporter, IFN-gamma, luminescence; activation (% of control), % at 5.7 µM; 1,200 tested, 13% active; AID 1318;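 active = activation above the solvent-only control well mean plus 3 SD, set per screening run, cut at about 120% in these data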
A number is an active result. Shown are actives, neighbours in structure and some others; about 2% of the full set was active somewhere.

Results for Cc1ccc2c(c1)C1CN(C)CCC1N2Sc1ccccc1[N+](=O)[O-] (configuration not stated) ?
HSP90 refold inh: inactive

What do the screens show for `COc1ccc2[nH]c(-c3ccccc3)cc2c1`?
HSP90 refold inh: inactive

What do the screens show for `COC(=O)c1cc2c(C)nn(-c3ccccc3)c2s1`?
HSP90 refold inh: inactive; STAT3 inh: inactive; STAT3 act-1: 158; STAT1 inh: inactive; STAT3 act-2: 139; NFkB act STAT3ct: inactive; STAT1 act: inactive

What do the screens show for `Cc1cc(Nc2nc(Cl)c(Cl)cc2Cl)n(-c2ccccc2)n1`?
HSP90 refold inh: 26; STAT3 inh: inactive; STAT3 act-1: 143; STAT1 inh: inactive; STAT3 act-2: inactive; NFkB act STAT3ct: inactive; STAT1 act: inactive

How did CC(C)C(=O)N1CCN(c2ccccc2NC(=O)c2ccc(C#N)cc2F)CC1 do in these assays?
HSP90 refold inh: inactive; STAT3 inh: inactive; STAT3 act-1: 137; STAT1 inh: inactive; STAT3 act-2: 138; NFkB act STAT3ct: inactive; STAT1 act: inactive

What do the screens show for `COc1ccc(-c2nc3ccccn3c2/N=C/c2ccc(OC)c(OC)c2)cc1O`?
HSP90 refold inh: inactive; STAT3 inh: inactive; STAT3 act-1: inactive; STAT1 inh: inactive

Results for Cc1ccc(-n2c(SCC(=O)Nc3ccc4cn[nH]c4c3)nnc2-c2ccco2)cc1 ?
HSP90 refold inh: inactive; STAT3 inh: inactive; STAT3 act-1: 149; STAT1 inh: inactive; STAT3 act-2: 143; NFkB act STAT3ct: inactive; STAT1 act: inactive

What do the screens show for `O=C(Nc1ccccc1O)c1nc(Cl)ccc1Cl`?
HSP90 refold inh: inactive; STAT3 inh: inactive; STAT3 act-1: 156; STAT1 inh: inactive; STAT3 act-2: 171; NFkB act STAT3ct: inactive; STAT1 act: inactive

How did CCCCOP(=O)(OCCCC)C1(NS(=O)(=O)c2ccccc2)C=CC(=O)c2ccccc21 (configuration not stated) do in these assays?
HSP90 refold inh: inactive; STAT3 inh: inactive; STAT3 act-1: 144; STAT1 inh: inactive; STAT3 act-2: inactive; NFkB act STAT3ct: inactive; STAT1 act: inactive

How did Cc1sc2c(c1C)CN(C(C)(C)C)CN2C(=O)c1ccccc1 do in these assays?
HSP90 refold inh: inactive; STAT3 inh: inactive; STAT3 act-1: 142; STAT1 inh: inactive; STAT3 act-2: inactive; NFkB act STAT3ct: inactive; STAT1 act: inactive

How did COc1ccc2c(c1OC)C(=O)N(c1ccc(OCc3ccccc3)cc1)C2=O do in these assays?
HSP90 refold inh: inactive

What do the screens show for `NNC(=S)NC1CCCCCCCCCCC1`?
HSP90 refold inh: inactive

Results for Cc1cc(SCC(=O)c2cc3ccccc3o2)nc2ccccc12 ?
HSP90 refold inh: inactive; STAT3 inh: inactive; STAT3 act-1: 146; STAT1 inh: inactive; STAT3 act-2: 150; NFkB act STAT3ct: inactive; STAT1 act: inactive

How did COc1ccnc(Nc2ccc(C)c(C)c2)c1C#N do in these assays?
HSP90 refold inh: inactive; STAT3 inh: inactive; STAT3 act-1: 143; STAT1 inh: inactive; STAT3 act-2: inactive; NFkB act STAT3ct: inactive; STAT1 act: inactive

How did O=C(O)CCC(C(=O)O)n1c(O)c(C2=c3ccccc3=NC2=O)sc1=S (configuration not stated) do in these assays?
HSP90 refold inh: inactive; STAT3 inh: inactive; STAT3 act-1: 145.4; STAT1 inh: inactive; STAT3 act-2: 138.1; NFkB act STAT3ct: inactive; STAT1 act: inactive

Results for CC(C)CCNS(=O)(=O)c1cc2c3c(c1)CCN3C(=O)CC2 ?
HSP90 refold inh: inactive

How did COc1cccc(OC)c1C(=O)NC(=S)Nc1ccc2c(c1)Cc1ccccc1-2 do in these assays?
HSP90 refold inh: inactive; STAT3 inh: inactive; STAT3 act-1: 150; STAT1 inh: inactive; STAT3 act-2: inactive; NFkB act STAT3ct: inactive; STAT1 act: inactive
